Results on 1 compound are retold here after PMC12065538 (Drug Design, Development and Therapy, 2025).

For series [1] the following is noted: cited from earlier work.
A further series concerns plasma protein. Conditions: regardless of concentration; ref prescribing information; cited from earlier work.
The nature of series [2]: Observed plasma concentrations of venetoclax concomitant with voriconazole. In kind it is in vivo. The conditions noted are these: human, oral, 100 mg. Summed up:
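Adults with hematologic malignancies received test compound 100 mg orally once daily plus an azole antifungal (400 mg bid day 1, then 200 mg bid; or 200 mg bid continued). Intensive set: EDTA blood 0–1 h predose and 2–24 h post-dose on day 5–11. Validation set: troughs 0–1 h predose, day 2–22. Plasma measured by LC-MS/MS in MRM mode with deuterated internal standards; calibration range 0.05–10.0 μg/mL.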

[3] abbreviates: venetoclax 100 mg with posaconazole.

Read-outs that look alike come from different tables or passages of the source.

The term CL/F denotes clearance divided by bioavailability, as obtained after extravascular dosing. One may read the AUC as concentration integrated over time.

In the case of `CC1(C)CCC(CN2CCN(c3ccc(C(=O)NS(=O)(=O)c4ccc(NCC5CCOCC5)c([N+](=O)[O-])c4)c(Oc4cnc5[nH]ccc5c4)c3)CC2)=C(c2ccc(Cl)cc2)C1` [venetoclax], in series [1] (PopPK studies, various patient populations and healthy subjects), the “reduction of apparent oral clearance (CL/F) by CYP3A inhibitors” value is 82–86%. Besides, the apparent clearance CL/F in series [1] (co-administered with posaconazole, patients with AML) was 1.1 to 1.4 L/h; in series [1] (other PopPK models with strong CYP3A inhibitors as covariates) it was 2.2 to 3.6 L/h; in series [1] (venetoclax alone) it was 15.0 to 19.5 L/h. Besides, the AUC24h in series [1] (observed, venetoclax 70 mg with posaconazole, day 12, CV 54%) is 49100 ± 26500 ng·h/mL; in series [1] (venetoclax 50 mg with posaconazole), 47200 ± 27400 ng·h/mL; in series [1] (setting [3]) it was 76200 ± 13700 ng·h/mL; in series [1] (venetoclax 400 mg administered alone), 32800 ± 16900 ng·h/mL. For the same compound, the “accumulation ratio (AUC24h day 14 to day 7)” value in series [1] (venetoclax 70 mg with posaconazole 300 mg qd, range 1.0–2.9) was 1.3; in series [1] (venetoclax 400 mg alone, range 0.5–2.1) it was 1.0. Besides, in series [1] (setting [3]), the “average AUC higher than venetoclax (400 mg) with caspofungin” value is 103%. Moreover, in series [1] (venetoclax with voriconazole), the “AUC increase versus venetoclax (400 mg) with caspofungin” value is 77%. In addition, the “increase of AUC” value in series [1] (with posaconazole) was 8.8 fold. For the same compound, in series [1] (with posaconazole), the “increase of Cmax” value is given as 7.1 fold. In the series with plasma protein, the “fu (unbound fraction in plasma)” value is recorded as below 0.01. Moreover, in series [2], the AUC worked out at 52400 ng·h/mL.
